According to ChEMBL document CHEMBL4765336, “Discovery of coumarin derivatives as potent and selective cyclin-dependent kinase 9 (CDK9) inhibitors with high antitumour activity” (Eur J Med Chem, 2020):

What was measured:
[1] = target: CDK9/cyclin T1 (Homo sapiens) (UniProt O60563+P50750); assay: Inhibition of CDK9/Cyclin T1 (unknown origin) assessed as enzyme activity at 1 uM preincubated for 20 mins followed by ATP addition and measured after 120 mins in presence of [33P-gamma] ATP by hotspot kinase assay relative to control; assay type: protein-complex assay; parameters: scale not given: the % may be the effect or the level left; conditions: time 140.0 min
Method in brief: (§1)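 Radiometric filter-binding kinase assay, buffer pH 7.5 with 10 mM MgCl2 and 1% DMSO. Compound tested at a single 1.0 μM, preincubated 20 min at 25 °C. Reaction started with ATP/[γ-33P]ATP at 10 μM final, run 120 min at 25 °C. Remaining % enzyme activity reported, n=2.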

[2] = Metabolic stability in monkey liver microsomes assessed as half life at 1 uM incubated up to 60 mins in presence of NADPH by LC-MS/MS analysis; assay type: ADME, Macaca mulatta, Microsome; conditions: rhesus monkey
Method in brief: (§2)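 Liver microsomes (0.5 mg/mL) incubated at 37 °C with compound at 1.0 μM final, 3 mM MgCl2 and 1 mM NADPH in 100 mM PBS pH 7.4. Samples taken at 0, 5, 15, 30, 60 min; remaining parent measured by LC-MS/MS. k = −slope, T1/2 = 0.693/k, CLint = k/microsomal protein concentration. Midazolam served as control.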

[3] = Metabolic stability in monkey liver microsomes assessed as intrinsic clearance at 1 uM incubated up to 60 mins in presence of NADPH by LC-MS/MS analysis; assay type: ADME, Macaca mulatta, Microsome; conditions: rhesus monkey, read-out: CLH; method in brief: as §2
[4] = Metabolic stability in dog liver microsomes assessed as intrinsic clearance at 1 uM incubated up to 60 mins in presence of NADPH by LC-MS/MS analysis; assay type: ADME, Canis lupus familiaris, Microsome; conditions: read-out: CLH; method in brief: as §2
[5] = Metabolic stability in dog liver microsomes assessed as half life at 1 uM incubated up to 60 mins in presence of NADPH by LC-MS/MS analysis; assay type: ADME, Canis lupus familiaris, Microsome; method in brief: as §2
[6] = Metabolic stability in rat liver microsomes assessed as half life at 1 uM incubated up to 60 mins in presence of NADPH by LC-MS/MS analysis; assay type: ADME, Microsome; method in brief: as §2
[7] = Metabolic stability in human liver microsomes assessed as half life at 1 uM incubated up to 60 mins in presence of NADPH by LC-MS/MS analysis; assay type: ADME, Microsome; method in brief: as §2
[8] = Metabolic stability in rat liver microsomes assessed as intrinsic clearance at 1 uM incubated up to 60 mins in presence of NADPH by LC-MS/MS analysis; assay type: ADME, Microsome; conditions: read-out: CLH; method in brief: as §2
[9] = Metabolic stability in human liver microsomes assessed as intrinsic clearance at 1 uM incubated up to 60 mins in presence of NADPH by LC-MS/MS analysis; assay type: ADME, Microsome; conditions: read-out: CLH; method in brief: as §2
[10] = system: MV4-11; assay: Antiproliferative activity against human MV4-11 cells assessed as inhibition of cell growth incubated for 72 hrs by Celltiter-Glo luminescent assay; assay type: functional, cell-based; conditions: MV4-11, 72 h
Method in brief: (§3)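 Cells seeded in growth medium and held overnight at 37 °C; medium-only wells served as background. DMSO stocks were diluted in medium to 3× final and added; cells incubated 72 h at 37 °C, 5% CO2. Viability read by CellTiter-Glo luminescence after 60 min at room temperature. IC50 from curve fit, mean of duplicate.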

[11] = target: CDK2/Cyclin A2 (Homo sapiens, UniProt P24941); assay: Inhibition of CDK2/Cyclin A (unknown origin) preincubated for 20 mins followed by ATP addition and measured after 120 mins in presence of [33P-gamma] ATP by hotspot kinase assay; assay type: protein-complex assay
Method in brief: (§4)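 Radiometric filter-binding assay: kinase and substrate in 20 mM Hepes pH 7.5, 10 mM MgCl2, 1 mM EGTA, 0.02% Brij35, 0.02 mg/mL BSA, 0.1 mM Na3VO4, 2 mM DTT, 1% DMSO. Compound (top 1/10/27 μM, 3-fold serial dilutions) preincubated 20 min at 25 °C. ATP plus [γ-33P]ATP added to 10 μM final, reacted 120 min at 25 °C. IC50 from curve fit, duplicate mean.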

[12] = species on record: Homo sapiens; assay: Selectivity index, ratio of IC50 for CDK2/Cyclin A (unknown origin) to IC50 for CDK9/Cyclin T1 (unknown origin)
[13] = target: Cyclin-dependent kinase 7/ cyclin H (Homo sapiens, UniProt P50613); assay: Inhibition of CDK7/Cyclin H (unknown origin) preincubated for 20 mins followed by ATP addition and measured after 120 mins in presence of [33P-gamma] ATP by hotspot kinase assay; assay type: protein-complex assay; method in brief: as §4
[14] = target: CDK9/cyclin T1 (Homo sapiens, UniProt P50750); assay: Inhibition of CDK9/Cyclin T1 (unknown origin) preincubated for 20 mins followed by ATP addition and measured after 120 mins in presence of [33P-gamma] ATP by hotspot kinase assay; assay type: protein-complex assay
[15] = target: CDK9/Cyclin K (Homo sapiens, UniProt P50750); assay: Inhibition of CDK9/Cyclin K (unknown origin) preincubated for 20 mins followed by ATP addition and measured after 120 mins in presence of [33P-gamma] ATP by hotspot kinase assay; assay type: protein-complex assay
Method in brief: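 HotSpot radioisotope filter-binding assay. Kinase and substrate were mixed at room temperature in 20 mM Hepes pH 7.5 with 10 mM MgCl2, 1 mM EGTA, 0.02% Brij35, 0.02 mg/mL BSA, 0.1 mM Na3VO4, 2 mM DTT and 1% DMSO. Compound was added in a 3-fold dilution series starting at 1, 10 or 27 μM and preincubated 20 min at 25 °C. ATP plus [γ-33P]ATP (10 μM final) was then added for 120 min at 25 °C. IC50 from curve fit, duplicate mean.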

[16] = system: HepG2; assay: Antiproliferative activity against human HepG2 cells assessed as inhibition of cell growth incubated for 72 hrs by Celltiter-Glo luminescent assay; assay type: functional, cell-based; conditions: HepG2, 72 h; method in brief: as §3
[17] = system: A-375; assay: Antiproliferative activity against human A-375 cells assessed as inhibition of cell growth incubated for 72 hrs by Celltiter-Glo luminescent assay; assay type: functional, cell-based; conditions: A-375, 72 h; method in brief: as §3
[18] = system: NCI-N87; assay: Antiproliferative activity against human NCI-N87 cells assessed as inhibition of cell growth incubated for 72 hrs by Celltiter-Glo luminescent assay; assay type: functional, cell-based; conditions: NCI-N87, 72 h; method in brief: as §3
[19] = system: PANC-1; assay: Antiproliferative activity against human PANC-1 cells assessed as inhibition of cell growth incubated for 72 hrs by Celltiter-Glo luminescent assay; assay type: functional, cell-based; conditions: PANC-1, 72 h; method in brief: as §3
[20] = system: SW-620; assay: Antiproliferative activity against human SW-620 cells assessed as inhibition of cell growth incubated for 72 hrs by Celltiter-Glo luminescent assay; assay type: functional, cell-based; conditions: SW-620, 72 h; method in brief: as §3
[21] = system: A549; assay: Antiproliferative activity against human A549 cells assessed as inhibition of cell growth incubated for 72 hrs by Celltiter-Glo luminescent assay; assay type: functional, cell-based; conditions: A549, 72 h; method in brief: as §3
[22] = system: MOLM-13; assay: Antiproliferative activity against human MOLM-13 cells assessed as inhibition of cell growth incubated for 72 hrs by Celltiter-Glo luminescent assay; assay type: functional, cell-based; conditions: MOLM-13, 72 h; method in brief: as §3
[23] = system: MIA PaCa-2; assay: Antiproliferative activity against human MIA PaCa-2 cells assessed as inhibition of cell growth incubated for 72 hrs by Celltiter-Glo luminescent assay; assay type: functional, cell-based; conditions: MIA PaCa-2, 72 h; method in brief: as §3
[24] = system: NCI-H460; assay: Antiproliferative activity against human NCI-H460 cells assessed as inhibition of cell growth incubated for 72 hrs by Celltiter-Glo luminescent assay; assay type: functional, cell-based; conditions: NCI-H460, 72 h; method in brief: as §3
[25] = system: HCT-116; assay: Antiproliferative activity against human HCT-116 cells assessed as inhibition of cell growth incubated for 72 hrs by Celltiter-Glo luminescent assay; assay type: functional, cell-based; conditions: HCT-116, 72 h; method in brief: as §3
[26] = system: MDA-MB-231; assay: Antiproliferative activity against human MDA-MB-231 cells assessed as inhibition of cell growth incubated for 72 hrs by Celltiter-Glo luminescent assay; assay type: functional, cell-based; conditions: MDA-MB-231, 72 h; method in brief: as §3
[27] = system: BXPC-3; assay: Antiproliferative activity against human BxPC3 cells assessed as inhibition of cell growth incubated for 72 hrs by Celltiter-Glo luminescent assay; assay type: functional, cell-based; conditions: BXPC-3, 72 h; method in brief: as §3
[28] = target: CDK2/Cyclin A2 (Homo sapiens) (UniProt P24941+P20248); assay: Inhibition of CDK2/Cyclin A (unknown origin) assessed as enzyme activity at 1 uM preincubated for 20 mins followed by ATP addition and measured after 120 mins in presence of [33P-gamma] ATP by hotspot kinase assay relative to control; assay type: protein-complex assay; parameters: scale not given: the % may be the effect or the level left; conditions: time 140.0 min; method in brief: as §1
[29] = system: MV4-11; assay: Antitumor activity against human MV4-11 cells xenografted in Balb/c nude mouse assessed as reduction in tumor volume at 40 mg/kg, iv administered once daily for 21 days (reference value: 1.00 g); assay type: functional; conditions: time 21 day

CDK9/cyclin T1, sequence (O60563 whole entry): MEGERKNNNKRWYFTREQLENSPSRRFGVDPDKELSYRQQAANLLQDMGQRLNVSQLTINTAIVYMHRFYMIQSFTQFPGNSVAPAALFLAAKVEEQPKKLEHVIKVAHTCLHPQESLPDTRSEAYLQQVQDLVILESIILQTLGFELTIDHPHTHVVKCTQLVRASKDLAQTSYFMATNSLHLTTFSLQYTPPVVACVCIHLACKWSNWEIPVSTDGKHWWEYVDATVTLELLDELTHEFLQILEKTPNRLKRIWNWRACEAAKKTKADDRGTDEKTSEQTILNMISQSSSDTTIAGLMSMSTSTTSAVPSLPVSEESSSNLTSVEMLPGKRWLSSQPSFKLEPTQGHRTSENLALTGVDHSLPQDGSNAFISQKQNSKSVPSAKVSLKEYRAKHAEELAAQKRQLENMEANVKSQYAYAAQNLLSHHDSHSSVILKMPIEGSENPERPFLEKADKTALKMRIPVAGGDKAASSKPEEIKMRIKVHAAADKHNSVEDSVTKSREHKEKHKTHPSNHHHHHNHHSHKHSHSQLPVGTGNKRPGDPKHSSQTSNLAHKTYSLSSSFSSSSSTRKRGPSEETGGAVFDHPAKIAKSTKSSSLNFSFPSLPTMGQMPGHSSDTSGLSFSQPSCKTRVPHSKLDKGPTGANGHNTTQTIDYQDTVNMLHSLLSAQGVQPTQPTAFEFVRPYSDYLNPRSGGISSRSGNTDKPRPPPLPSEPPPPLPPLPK
CDK9/cyclin T1, sequence (P50750 whole entry): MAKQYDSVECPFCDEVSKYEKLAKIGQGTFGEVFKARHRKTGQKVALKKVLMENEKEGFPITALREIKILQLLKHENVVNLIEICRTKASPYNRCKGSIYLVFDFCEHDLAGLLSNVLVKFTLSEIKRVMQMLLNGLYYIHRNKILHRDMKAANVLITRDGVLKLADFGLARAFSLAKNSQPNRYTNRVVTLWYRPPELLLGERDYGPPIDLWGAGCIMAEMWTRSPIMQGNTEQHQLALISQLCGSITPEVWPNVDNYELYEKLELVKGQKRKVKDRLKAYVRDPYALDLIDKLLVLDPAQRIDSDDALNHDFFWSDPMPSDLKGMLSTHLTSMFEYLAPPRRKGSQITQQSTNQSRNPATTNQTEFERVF
Cyclin-dependent kinase 7/ cyclin H, sequence (P51946 whole entry): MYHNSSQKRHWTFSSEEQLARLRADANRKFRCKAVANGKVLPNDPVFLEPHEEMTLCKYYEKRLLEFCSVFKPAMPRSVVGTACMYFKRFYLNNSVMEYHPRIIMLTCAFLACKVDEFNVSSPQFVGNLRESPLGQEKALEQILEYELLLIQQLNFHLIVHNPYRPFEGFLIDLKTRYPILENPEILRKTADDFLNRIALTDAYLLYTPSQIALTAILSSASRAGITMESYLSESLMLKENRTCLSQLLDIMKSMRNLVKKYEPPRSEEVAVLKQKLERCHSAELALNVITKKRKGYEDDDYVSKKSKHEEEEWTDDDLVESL
Cyclin-dependent kinase 7/ cyclin H, sequence (P50613 whole entry): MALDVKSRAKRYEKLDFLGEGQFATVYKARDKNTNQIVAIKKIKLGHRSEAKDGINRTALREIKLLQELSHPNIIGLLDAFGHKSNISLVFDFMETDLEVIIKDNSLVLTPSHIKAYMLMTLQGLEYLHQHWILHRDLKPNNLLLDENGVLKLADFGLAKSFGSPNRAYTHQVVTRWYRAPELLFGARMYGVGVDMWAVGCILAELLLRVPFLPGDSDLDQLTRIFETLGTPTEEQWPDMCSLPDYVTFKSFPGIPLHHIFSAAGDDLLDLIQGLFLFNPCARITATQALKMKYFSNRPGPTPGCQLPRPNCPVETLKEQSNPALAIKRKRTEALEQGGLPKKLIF
CDK9/Cyclin K, sequence (P50750 whole entry): as the sequence (P50750 whole entry) above
CDK9/Cyclin K, sequence (O75909 whole entry, further chain): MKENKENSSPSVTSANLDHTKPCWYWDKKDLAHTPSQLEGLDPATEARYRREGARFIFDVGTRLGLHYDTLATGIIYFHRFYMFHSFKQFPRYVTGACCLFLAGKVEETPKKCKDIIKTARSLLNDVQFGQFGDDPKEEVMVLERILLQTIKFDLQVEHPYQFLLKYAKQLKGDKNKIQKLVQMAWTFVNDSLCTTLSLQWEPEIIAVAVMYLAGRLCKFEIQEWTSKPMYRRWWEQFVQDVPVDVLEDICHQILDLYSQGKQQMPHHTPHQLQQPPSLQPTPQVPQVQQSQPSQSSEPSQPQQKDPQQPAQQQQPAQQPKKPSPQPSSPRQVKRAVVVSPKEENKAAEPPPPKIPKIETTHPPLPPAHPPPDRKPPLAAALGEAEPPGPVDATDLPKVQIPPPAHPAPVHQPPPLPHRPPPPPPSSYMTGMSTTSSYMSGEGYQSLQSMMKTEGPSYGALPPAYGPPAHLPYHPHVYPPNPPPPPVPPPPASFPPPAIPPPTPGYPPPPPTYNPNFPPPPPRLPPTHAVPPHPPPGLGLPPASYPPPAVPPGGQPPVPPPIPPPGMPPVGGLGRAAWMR

CCc1ccccc1-c1cc(Nc2ccc3c(N4CCOCC4)c(C(C)=O)c(=O)oc3c2)ncn1
Activity [1]: 90%

Cc1ncc2n1-c1ccc(Cl)cc1C(c1ccccc1F)=NC2 [MIDAZOLAM]
half-life at 1 µM [2]: 6.29 min | microsomal CLint at 1 µM [3]: 551 µL/min/mg | microsomal CLint at 1 µM [4]: 1500 µL/min/mg | half-life at 1 µM [5]: 2.31 min | half-life at 1 µM [6]: 3.82 min | half-life at 1 µM [7]: 12.1 min | microsomal CLint at 1 µM [8]: 908 µL/min/mg | microsomal CLint at 1 µM [9]: 287 µL/min/mg

COc1cccc(-c2ccnc(Nc3ccc4c(N5CCOCC5)c(C(C)=O)c(=O)oc4c3)n2)c1OC
Activity [1]: 51.7% | IC50 [10]: 5070 nM

CC(=O)c1c(C)c2ccc(Nc3nccc(-c4cccnc4)n3)cc2oc1=O
IC50 [11]: 1210 nM | Ratio IC50 [12]: 7 | IC50 [10]: 12900 nM | IC50 [13]: > 27000 nM | IC50 [14]: 184 nM | IC50 [15]: 235 nM

CC(=O)c1c(N2CCOCC2)c2ccc(Nc3cc(-c4ccccc4)ncn3)cc2oc1=O
Activity [1]: 104%

CC(=O)c1c(N2CCOCC2)c2ccc(Nc3cc(-c4ccccc4C)ncn3)cc2oc1=O
Activity [1]: 92.2%

COc1cc(F)ccc1-c1ccnc(Nc2ccc3c(N4CCOCC4)c(C(C)=O)c(=O)oc3c2)n1
IC50 [11]: 1330 nM | half-life at 1 µM [2]: 22.2 min | IC50 [16]: 560 nM | IC50 [17]: 960 nM | IC50 [18]: 3580 nM | IC50 [19]: 1880 nM | IC50 [20]: 2700 nM | microsomal CLint at 1 µM [3]: 62.5 µL/min/mg | microsomal CLint at 1 µM [4]: 98.3 µL/min/mg | IC50 [10]: 250 nM | half-life at 1 µM [5]: 14.1 min | IC50 [21]: 2360 nM | IC50 [22]: 260 nM | half-life at 1 µM [6]: 9.61 min | IC50 [23]: 1600 nM | IC50 [14]: 8.8 nM | half-life at 1 µM [7]: 33.5 min | microsomal CLint at 1 µM [8]: 144 µL/min/mg | IC50 [24]: 2150 nM | microsomal CLint at 1 µM [9]: 41.4 µL/min/mg | IC50 [25]: 660 nM | IC50 [26]: 1580 nM | IC50 [27]: 910 nM

COc1cc(F)ccc1-c1ccnc(Nc2ccc3c(N4CCN(C)CC4)c(C(C)=O)c(=O)oc3c2)n1
IC50 [10]: 520 nM | IC50 [14]: 16.4 nM | Activity [28]: 74.8%

Nc1ccn([C@@H]2O[C@H](CO)[C@@H](O)[C@@H]2O)c(=O)n1 [CYTARABINE]
Activity [29]: 0.26 g

COc1cccc(-c2ccnc(Nc3ccc4c(N5CCOCC5)c(C(C)=O)c(=O)oc4c3)n2)c1
IC50 [10]: 1490 nM | IC50 [14]: 18.4 nM | Activity [28]: 54.1%

COc1cccc(F)c1-c1ccnc(Nc2ccc3c(N4CCOCC4)c(C(C)=O)c(=O)oc3c2)n1
IC50 [10]: 520 nM | IC50 [14]: 13.7 nM | Activity [28]: 58.7%

CC(=O)c1c(N2CCOCC2)c2ccc(Nc3cc(-c4ccccc4C(F)(F)F)ncn3)cc2oc1=O
Activity [1]: 106%

COc1cc(F)ccc1-c1ccnc(Nc2ccc3c(N4CCCCC4)c(C(C)=O)c(=O)oc3c2)n1
IC50 [10]: 730 nM | IC50 [14]: 6.5 nM | Activity [28]: 73.1%

COc1ccccc1-c1ccnc(Nc2ccc3c(N4CCOCC4)cc(=O)oc3c2)n1
IC50 [10]: 4570 nM | IC50 [14]: 47.2 nM | Activity [28]: 57.9%
